Data set [1] in a line: Subacute. Type of data set: in vivo. Particulars: 12.5, 50 and 200 mg kg^−1, 30 days, male BALB/c mice; acute >3 g kg^−1.
Data set [2] is described as follows: Acute toxicity in mice. Type of data set: in vivo. The conditions noted are these: no indications of adverse effects.
The test system of data set [3] is CYP1A, CYP2B6, CYP2C8, CYP2C9, CYP2C19, CYP2D6, and CYP3A. As to the kind of experiment: Inhibition of cytochrome P450 isoforms. Type of data set: in vitro ADME.
In data set [4] the test system is CVB3 Nancy. Kind of data set: Mechanism of action, modified plaque reduction assay. Type of data set: cell-based, coxsackievirus B3. The conditions noted are these: 0.5 and 1 μM.
In data set [5] the test system is CYP1A2, CYP2B6, and CYP3A4. Kind of data set: Induction of cytochrome P450 isoforms. Type of data set: in vitro ADME.
The test system of data set [6] is CVB3 Nancy wildtype. Kind of data set: Plaque reduction assay in HeLa cells, CVB3 Nancy wildtype. Type of data set: cell-based, coxsackievirus B3. Particulars: Enterovirus B, read-out: IC50 plaque inhibition, CVB3 Nancy wildtype. In a few lines: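 Plaque reduction assay in HeLa cells on wild-type CVB3 Nancy and on compound-resistant variants. The variants were isolated from wild-type pools under 1 μg mL−1 (2.7 μm) test compound, and their amino acid substitutions were identified by genetic characterization. IC50 is taken from plaque inhibition. Means and/or SD come from at least three assays.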
On the technique in general: Plaque reduction counts the foci of infection that form in a cell layer.

The subject of data set [7] is 46 RV serotypes and 14 EV strains. As to the kind of experiment: CPE inhibition assays in HeLa cells, panel of 60 RV and EV strains. Type of data set: cell-based, rhinovirus, enterovirus.
Data set [8] in a line: Pharmacokinetics in mice after intragastric administration. Type of data set: in vivo.
Data set [9] can be described thus: Plasma stability. Type of data set: in vitro ADME.
Data set [10] deals with CVB3 31-1-93. Kind of data set: CVB3-induced chronic myocarditis in NMRI mice. Type of data set: in vivo. Particulars: 100 mg kg^−1 orally twice daily for 7 days.
Data set [11] can be described thus: Metabolic stability. Type of data set: in vitro ADME.
The test system of data set [12] is CVB3 Nancy (L1092). Kind of data set: CPE inhibition in HeLa cells, CVB3 Nancy. Type of data set: cell-based, coxsackievirus B3. Particulars: Enterovirus B, read-out: IC50, cytopathic effect of CVB3 Nancy.
The subject of data set [13] is CVB3 97927 (I1092). As to the kind of experiment: CPE inhibition in HeLa cells, CVB3 97927. Type of data set: cell-based, coxsackievirus B3. Particulars: Enterovirus B, read-out: IC50, cytopathic effect of CVB3 97927. (Cytopathic effects are the visible damage that an infection or toxin causes in cultured cells.)
For data set [14], the target named is K+ channel (hERG) (Homo sapiens, UniProt Q12809). Kind of data set: QT prolongation K+ channel.
K+ channel (hERG), sequence (Q12809 whole entry): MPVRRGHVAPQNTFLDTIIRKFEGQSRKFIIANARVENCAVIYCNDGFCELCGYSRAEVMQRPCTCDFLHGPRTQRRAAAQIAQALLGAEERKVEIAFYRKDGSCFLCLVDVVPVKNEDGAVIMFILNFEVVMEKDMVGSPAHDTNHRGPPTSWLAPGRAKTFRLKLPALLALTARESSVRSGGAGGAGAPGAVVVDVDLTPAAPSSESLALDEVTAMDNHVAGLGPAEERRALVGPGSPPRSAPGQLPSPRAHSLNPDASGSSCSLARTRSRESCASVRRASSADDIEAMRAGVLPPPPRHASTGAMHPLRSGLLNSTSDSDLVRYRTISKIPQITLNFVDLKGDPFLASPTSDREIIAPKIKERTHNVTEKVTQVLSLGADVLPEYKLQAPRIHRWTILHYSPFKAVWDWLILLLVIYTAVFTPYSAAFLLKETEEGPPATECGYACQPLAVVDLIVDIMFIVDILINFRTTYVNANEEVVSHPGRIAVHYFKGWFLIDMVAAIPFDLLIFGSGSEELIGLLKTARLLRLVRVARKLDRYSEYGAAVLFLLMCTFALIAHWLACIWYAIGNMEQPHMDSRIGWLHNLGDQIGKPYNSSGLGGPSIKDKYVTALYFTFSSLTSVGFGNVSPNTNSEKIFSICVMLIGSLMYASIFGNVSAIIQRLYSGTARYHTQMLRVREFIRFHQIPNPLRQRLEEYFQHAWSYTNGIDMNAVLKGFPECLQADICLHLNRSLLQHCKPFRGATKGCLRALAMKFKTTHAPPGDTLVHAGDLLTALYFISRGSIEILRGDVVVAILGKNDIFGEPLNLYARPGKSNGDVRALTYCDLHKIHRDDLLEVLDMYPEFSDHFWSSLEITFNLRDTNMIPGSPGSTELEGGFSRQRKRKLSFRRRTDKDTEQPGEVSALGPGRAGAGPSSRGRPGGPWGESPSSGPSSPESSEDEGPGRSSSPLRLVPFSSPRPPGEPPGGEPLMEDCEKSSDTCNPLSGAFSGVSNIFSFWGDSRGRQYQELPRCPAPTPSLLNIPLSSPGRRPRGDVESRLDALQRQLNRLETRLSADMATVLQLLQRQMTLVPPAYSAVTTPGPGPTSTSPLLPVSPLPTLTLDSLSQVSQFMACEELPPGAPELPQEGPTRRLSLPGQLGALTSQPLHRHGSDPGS

Consider one compound from article PMC4600222 (Chemmedchem, 2015).

Bounds are passed on as bounds.

For orientation: IC50 means the point on the concentration scale where inhibition reaches its midpoint. What is called AUC is the area under the concentration-time curve, a measure of exposure. High values mean more exposure, low ones less exposure. The term AUC(0-t) denotes exposure summed from dosing to a finite time, without extrapolation to infinity. Higher therefore signals more exposure. What is called MRT is a mean duration of stay, worked out from the concentration-time curve. As usually defined, the Tmax is the time at which the peak concentration occurs. By half-life is commonly meant how long it takes for the measured level to halve. Low readings indicate fast loss, high ones slow loss. Regarding `Nc1nc(-c2ccccc2)nc2[nH]nc(Nc3ccc(C(F)(F)F)cc3)c12` [Compound 36, 3-(4-trifluoromethylphenyl)amino-6-phenylpyrazolo[3,4-d]pyrimidine-4-amine], in data set [1], the “acute and chronic toxicological studies, overall finding” value was “no indications of adverse anatomical, behavioral or physiological effects”. For the same compound, the Acute toxicity in [2] was above 3 g/kg. Moreover, the “Inhibition of CYP1A, CYP2B6, CYP2C8, CYP2C9, CYP2C19, CYP2D6, and CYP3A” value in data set [3] is given as “neither an inducer nor an inhibitor”. Besides, the “effect on virus infectivity, incubation with cell-free virus” value in data set [4] (1 h at 37 °C, then diluted 1:10^6) was “strong loss of virus infectivity”. For the same compound, in [4] (cells pretreated prior to virus inoculation), the “effect on virus-induced plaque formation, pretreatment of cells” value is listed as “no effect”. In data set [5], the “Induction of CYP1A2, CYP2B6, and CYP3A4” value was “neither an inducer nor an inhibitor”. The 50% inhibitory concentration (IC50) in data set [6] was determined as 160 ± 30 nM. In addition, in [7] (Enterovirus, HeLa, read-out: IC50 values for high-level pleconaril-resistant viruses), the concentration for half-maximal inhibition (IC50) lay in the range of 40 to 640 nM. Besides, in [7] (of the 60 strains tested, CPE inhibition, HeLa cells), the strains inhibited is on record as 52. In [8] (mice, 100 mg/kg intragastric), this compound had a Cl of 10.42 mL·h/kg. For the same compound, in [8] (mouse, plasma, po, 100 mg/kg), the AUC came out at 9600 ng·h/mL, the exposure AUC(0-t) was 6420 ng·h/mL, the MRT was 3.54 h and the Tmax worked out at 3 h. In data set [8] (mouse, plasma, po, 100 mg/kg), this compound gave a half-life of 3.5 h and a k el of 5e-05 s⁻¹. For the same compound, the “Plasma stability (human), remaining (%)” value in [9] is 100%. Further, the “antiviral effect, treatment started 3 h prior to or 1 and 3 days p. i.” value in data set [10] is “strong antiviral effect”. Also, the “therapeutic effect, treatment started 7 days p. i.” value in data set [10] (start 7 days p. i., results not shown) is recorded as “No therapeutic effect”. Moreover, in data set [11], the “Metabolic stability (human liver microsomes), remaining %” value was 100%. The half-maximal inhibitory concentration (IC50) in data set [12] was determined as 160 nM. Also, the IC50 in [13] worked out at 1050 nM. In [14], the “QT prolongation K+ channel (hERG)” value is given as “low”.
